# Columns and labels:
# [1] = target: native integrins expressed on U87MG (human (endogenous in U87MG)); assay: flow cytometry on cells
# [2] = target: recombinant integrin αVβ3 stably expressed on K562 cells (UniProt P06756); assay: flow cytometry on cells
# [3] = target: native integrin α5β1 on K562 cells (human (endogenous in K562)) (UniProt P08648); assay: flow cytometry on cells
# [4] = target: αVβ3** double mutant (β3-M180A and β3-R214G) transiently expressed on HEK293T cells (UniProt P06756); assay: flow cytometry on cells
# Human αVβ3 ectodomain = assay: Crystal structure of knottin bound to αVβ3 ectodomain; settings: Mn2+
# How it was run: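 Human αVβ3 ectodomain was expressed in insect cells and crystallized at 4 °C by hanging-drop vapor diffusion. Test compound (5 mM) was soaked into the crystals in well solution with 1 mM Mn2+ for 2–3 weeks. Crystals were harvested in 12% PEG 3500, 100 mM sodium acetate pH 4.5, 800 mM NaCl, 2 mM Mn2+ and 5 mM test compound. They were cryoprotected stepwise to 24% glycerol and flash frozen. Phases came from molecular replacement.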
# integrins αVβ3 and α5β1 = assay: Integrin selectivity of knottins; type: binding
# αVβ3 [5] = settings: ref Kimura et al., 2009a; cited from earlier work
# α5β1 = settings: ref Kimura et al., 2009a; cited from earlier work
# [6] = system: patients with glioblastoma; settings: ref Mason, 2015, cited from earlier work
# αVβ3 [7] = settings: ref Van Agthoven et al., 2014; Xiong et al., 2002; cited from earlier work
# αVβ3 [8] = settings: ref Reynolds et al., 2009; cited from earlier work
# UniProt P08648, sequence (P08648 42-1049, chain 1 of 2): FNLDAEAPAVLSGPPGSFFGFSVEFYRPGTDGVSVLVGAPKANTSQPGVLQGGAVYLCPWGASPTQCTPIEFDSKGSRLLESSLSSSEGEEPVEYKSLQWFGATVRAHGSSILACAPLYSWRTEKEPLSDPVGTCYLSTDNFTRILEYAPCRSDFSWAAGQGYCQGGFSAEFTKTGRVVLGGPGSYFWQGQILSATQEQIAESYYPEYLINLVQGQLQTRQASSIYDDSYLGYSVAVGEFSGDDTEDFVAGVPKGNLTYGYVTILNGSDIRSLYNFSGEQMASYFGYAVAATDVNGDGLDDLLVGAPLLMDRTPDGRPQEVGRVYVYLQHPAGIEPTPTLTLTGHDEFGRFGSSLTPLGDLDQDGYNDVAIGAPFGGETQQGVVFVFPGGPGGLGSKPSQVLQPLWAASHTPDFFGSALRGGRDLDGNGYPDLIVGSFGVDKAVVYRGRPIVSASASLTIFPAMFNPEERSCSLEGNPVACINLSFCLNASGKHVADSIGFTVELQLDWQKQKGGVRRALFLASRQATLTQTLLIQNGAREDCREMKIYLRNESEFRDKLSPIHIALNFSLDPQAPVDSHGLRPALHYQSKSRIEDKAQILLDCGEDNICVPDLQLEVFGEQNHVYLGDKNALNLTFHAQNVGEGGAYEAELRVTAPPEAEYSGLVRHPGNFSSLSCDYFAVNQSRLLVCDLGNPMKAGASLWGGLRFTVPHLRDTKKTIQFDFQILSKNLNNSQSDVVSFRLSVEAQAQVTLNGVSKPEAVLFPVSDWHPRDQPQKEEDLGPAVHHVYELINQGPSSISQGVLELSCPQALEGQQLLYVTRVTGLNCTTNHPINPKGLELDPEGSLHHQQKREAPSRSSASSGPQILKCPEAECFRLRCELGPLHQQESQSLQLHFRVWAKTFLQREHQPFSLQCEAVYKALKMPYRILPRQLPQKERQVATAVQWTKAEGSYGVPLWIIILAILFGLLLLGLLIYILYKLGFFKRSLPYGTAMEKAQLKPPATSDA
# UniProt P08648, sequence (P05556 21-798, chain 2 of 2, further chain): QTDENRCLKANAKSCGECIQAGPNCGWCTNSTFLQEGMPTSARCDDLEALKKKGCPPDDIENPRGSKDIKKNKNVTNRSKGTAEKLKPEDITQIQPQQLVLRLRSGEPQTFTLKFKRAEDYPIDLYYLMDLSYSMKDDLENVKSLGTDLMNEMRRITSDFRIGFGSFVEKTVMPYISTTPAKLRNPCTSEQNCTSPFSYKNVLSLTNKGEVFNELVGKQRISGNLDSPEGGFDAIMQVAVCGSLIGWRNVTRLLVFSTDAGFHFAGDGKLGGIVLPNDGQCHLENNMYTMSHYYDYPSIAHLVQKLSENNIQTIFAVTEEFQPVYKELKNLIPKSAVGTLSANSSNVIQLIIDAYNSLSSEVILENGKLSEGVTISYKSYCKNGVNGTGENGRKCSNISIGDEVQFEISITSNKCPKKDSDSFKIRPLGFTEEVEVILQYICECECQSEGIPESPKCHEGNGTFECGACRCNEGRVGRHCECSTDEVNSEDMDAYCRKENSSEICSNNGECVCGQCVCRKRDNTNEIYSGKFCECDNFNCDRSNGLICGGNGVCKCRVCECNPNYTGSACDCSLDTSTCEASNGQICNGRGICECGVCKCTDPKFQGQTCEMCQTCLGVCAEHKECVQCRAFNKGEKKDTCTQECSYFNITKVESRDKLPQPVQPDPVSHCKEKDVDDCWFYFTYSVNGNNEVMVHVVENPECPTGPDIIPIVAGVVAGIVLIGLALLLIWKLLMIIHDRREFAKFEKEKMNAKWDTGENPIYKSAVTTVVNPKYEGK
substance,measurement,setting,value
2.5D-Fc fusion protein,Kd,[1],1.7 nM
same,Kd,[2],1.4 nM
2.5F-Fc fusion protein,Kd,[3],9.2 nM
same,Kd,[1],5.9 nM
same,Kd,[2],6.9 nM
Alexa-647-labeled knottin 2.5D (designed binder),percent of binding to wt-αVβ3,[4],28%
Alexa-647-labeled knottin 2.5F (designed binder),percent of binding to wt-αVβ3,[4],85%
QG^5RGDWA^10P (disulfide) [2.5D],agonist character inferred from βA domain conformational change,Human αVβ3 ectodomain,partial agonists
same,integrin selectivity (in words),integrins αVβ3 and α5β1,αVβ3-specific
same,affinity to αVβ3 (in words),αVβ3 [5],nanomolar affinity
RP^5RGDNP^10P (disulfide) [2.5F],agonist character inferred from βA domain conformational change,Human αVβ3 ectodomain,partial agonists
same,integrin selectivity (in words),integrins αVβ3 and α5β1,binds both αVβ3 and α5β1
same,affinity to αVβ3 (in words),αVβ3 [5],nanomolar affinity
same,affinity to α5β1 (in words),α5β1,nanomolar affinity
cilengitide: partial agonist targeting αVβ3,pharmacokinetics (in words),[6]; likely related to failure in glioblastoma,unfavorable pharmacokinetics
same,survival of patients (in words),[6]; primary targeting of αVβ3,failed to prolong survival of patients with glioblastoma
same,agonist/antagonist character at αVβ3,αVβ3 [7],partial agonist
same,agonist-like behavior (in words),αVβ3 [8],agonist-like behavior
